Data reported in ChEMBL document CHEMBL1158515, “Novel selective thiazoleacetic acids as CRTH2 antagonists developed from in silico derived hits. Part 1” (Bioorg Med Chem Lett, 2010).

Experiments:
[1] = biological target: T1, Prostaglandin D2 receptor 2 (Homo sapiens, UniProt Q9Y5Y4); experiment: Antagonist activity at human CRTH2 receptor expressed in HEK285-7 cells assessed as inhibition of beta arrestin translocation by bioluminescence resonance energy transfer assay; assay type: functional, cell-based
T1 sequence (Q9Y5Y4 whole entry): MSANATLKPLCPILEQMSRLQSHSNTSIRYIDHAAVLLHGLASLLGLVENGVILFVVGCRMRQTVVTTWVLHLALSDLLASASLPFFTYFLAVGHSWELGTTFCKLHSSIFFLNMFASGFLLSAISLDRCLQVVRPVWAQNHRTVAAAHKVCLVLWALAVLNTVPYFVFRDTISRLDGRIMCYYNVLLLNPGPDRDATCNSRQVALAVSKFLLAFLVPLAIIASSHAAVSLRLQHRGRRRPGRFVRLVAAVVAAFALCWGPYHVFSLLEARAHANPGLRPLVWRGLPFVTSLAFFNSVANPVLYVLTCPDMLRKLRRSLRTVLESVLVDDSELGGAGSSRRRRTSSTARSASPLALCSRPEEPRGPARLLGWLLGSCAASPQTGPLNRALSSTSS
Method in brief: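 BRET2 readout in HEK385-7 cells transfected with CRTH2 (GFP2-β-arrestin2 acceptor, receptor-Rluc donor). Cells preincubated with antagonist 5 min with shaking, then PGD₂ added at a level eliciting about 75–80% of maximal agonist response, 5 min more. DeepBlueC coelenterazine injected; emission read 5 s later at 400 and 515 nm; signal = 515/400 ratio. IC50 derived.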

[2] = biological target: T1, Prostaglandin D2 receptor 2; experiment: Displacement of[3H]PGD2 from human CRTH2 receptor expressed in african green monkey COS7 cells; assay type: cell-based, COS-7
Method in brief: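 Equilibrium competition binding against [³H]PGD₂ on stably transfected COS7 cells expressing human CRTH2. Nonspecific binding defined with […] unlabelled PGD₂. IC50 reported.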

[3] = biological target: T2, Prostaglandin D2 receptor 2 (Homo sapiens) (UniProt Q9Y5Y4); experiment: Antagonist activity at human CRTH2 receptor expressed in HEK285-7 cells assessed as inhibition of beta arrestin translocation by bioluminescence resonance energy transfer assay relative to control; assay type: functional, cell-based
T2 sequence (whole entry): T1 sequence (Q9Y5Y4 whole entry)
Method in brief: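 Same BRET2 β-arrestin2 translocation format in CRTH2-transfected HEK385-7 cells: 5 min antagonist preincubation, then PGD₂ at about 75–80% of maximal agonist efficacy for 5 min, DeepBlueC coelenterazine, 515/400 nm ratio. Value is antagonist efficacy expressed as percent.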

SMILES: O=C(O)Cc1sc(Nc2ccccc2)nc1-c1ccc(Oc2ccccc2)cc1
- IC50 [1]: 350 nM
- IC50 [2]: 84 nM
- Efficacy [3]: > 70%

SMILES: COc1ccc(Nc2nc(-c3ccccc3)c(CC(=O)O)s2)cc1
- IC50 [1]: 1500 nM
- IC50 [2]: 940 nM
- Efficacy [3]: > 70%

SMILES: COc1ccc(-c2ccccc2Cc2nc(-c3ccc(F)cc3)c(CC(=O)O)s2)cc1
- IC50 [1]: 270 nM
- IC50 [2]: 72 nM
- Efficacy [3]: > 70%

SMILES: N#Cc1ccc(-c2ccccc2Cc2nc(-c3ccc(F)cc3)c(CC(=O)O)s2)cc1
- IC50 [1]: 190 nM
- IC50 [2]: 170 nM
- Efficacy [3]: 30%

SMILES: O=C(O)Cc1sc(Nc2ccccc2)nc1-c1ccccc1
- IC50 [1]: 1500 nM
- IC50 [2]: 350 nM
- Efficacy [3]: > 70%

SMILES: O=C(O)Cc1sc(Nc2ccccc2F)nc1-c1ccc(Oc2ccccc2)cc1
- IC50 [1]: > 100000 nM
- IC50 [2]: 210 nM
- Efficacy [3]: > 70%

SMILES: COc1ccccc1Nc1nc(-c2ccc(-c3ccccc3)cc2)c(CC(=O)O)s1
- IC50 [1]: 1900 nM
- IC50 [2]: 310 nM
- Efficacy [3]: > 70%

SMILES: CN(C)c1ccc(-c2nc(-c3ccc(Br)cc3)c(CC(=O)O)s2)cc1
- IC50 [2]: 460 nM
- Efficacy [3]: > 70%

SMILES: O=C(O)Cc1sc(Nc2ccccc2)nc1-c1ccc(F)cc1
- IC50 [1]: 1300 nM
- IC50 [2]: 650 nM
- Efficacy [3]: > 70%

SMILES: O=C(O)Cc1sc(Nc2ccccc2)nc1-c1ccc(Cl)cc1
- IC50 [1]: 1300 nM
- IC50 [2]: 100 nM
- Efficacy [3]: > 70%

SMILES: O=C(O)Cc1sc(-c2ccccc2)nc1-c1ccccc1
- IC50 [1]: 2500 nM
- IC50 [2]: 870 nM
- Efficacy [3]: > 70%

SMILES: O=C(O)Cc1sc(Cc2ccccc2)nc1-c1ccc(Cl)cc1
- IC50 [1]: 4100 nM
- IC50 [2]: 180 nM
- Efficacy [3]: > 70%

SMILES: COc1ccc(-c2nc(-c3ccccc3)c(CC(=O)O)s2)cc1
- IC50 [1]: 1700 nM
- IC50 [2]: 820 nM
- Efficacy [3]: > 70%

SMILES: O=C(O)Cc1sc(-c2ccccc2)nc1-c1ccc(-c2ccccc2)cc1
- IC50 [1]: 630 nM
- IC50 [2]: 38 nM
- Efficacy [3]: > 70%

SMILES: COc1ccccc1Nc1nc(-c2ccc(F)cc2)c(CC(=O)O)s1
- IC50 [1]: 2100 nM
- IC50 [2]: 1500 nM
- Efficacy [3]: > 70%

SMILES: O=C(O)Cc1sc(Cc2ccccc2Br)nc1-c1ccc(F)cc1
- IC50 [1]: > 100000 nM
- IC50 [2]: 700 nM
- Efficacy [3]: > 70%

SMILES: COc1ccc(-c2nc(-c3ccc(Oc4ccccc4)cc3)sc2CC(=O)O)cc1
- IC50 [1]: 1600 nM
- IC50 [2]: 470 nM
- Efficacy [3]: > 70%

SMILES: CC(C)c1ccc(Nc2nc(-c3ccc(Cl)cc3)c(CC(=O)O)s2)cc1
- IC50 [1]: 16000 nM
- IC50 [2]: 1200 nM
- Efficacy [3]: > 70%

SMILES: O=C(O)Cc1sc(-c2ccc(F)cc2)nc1-c1ccccc1
- IC50 [1]: 3700 nM
- IC50 [2]: 1500 nM
- Efficacy [3]: > 70%

SMILES: O=C(O)Cc1sc(Nc2ccccc2Cl)nc1-c1ccc(Oc2ccccc2)cc1
- IC50 [1]: > 100000 nM
- IC50 [2]: 130 nM
- Efficacy [3]: > 70%

SMILES: O=C(O)Cc1sc(Nc2ccc3ccccc3c2)nc1-c1ccc(Oc2ccccc2)cc1
- IC50 [1]: 260 nM
- IC50 [2]: 94 nM
- Efficacy [3]: 20%

SMILES: O=C(O)Cc1sc(Cc2ccccc2-c2ccc3c(c2)OCO3)nc1-c1ccc(F)cc1
- IC50 [1]: 1500 nM
- IC50 [2]: 24 nM
- Efficacy [3]: > 70%

SMILES: O=C(O)Cc1sc(Cc2ccccc2Oc2ccccc2)nc1-c1ccc(Cl)cc1
- IC50 [1]: > 100000 nM
- IC50 [2]: 160 nM
- Efficacy [3]: > 70%

SMILES: O=C(O)Cc1sc(Nc2ccc(F)cc2)nc1-c1ccc(Oc2ccccc2)cc1
- IC50 [1]: 540 nM
- IC50 [2]: 89 nM
- Efficacy [3]: > 70%

SMILES: O=C(O)Cc1sc(Nc2ccc(Cl)cc2)nc1-c1ccc(F)cc1
- IC50 [1]: 1900 nM
- IC50 [2]: 960 nM
- Efficacy [3]: > 70%

SMILES: COc1ccc(-c2nc(Nc3ccccc3)sc2CC(=O)O)cc1
- IC50 [1]: 2400 nM
- IC50 [2]: 1900 nM
- Efficacy [3]: > 70%

SMILES: Cc1ccc(-c2nc(-c3ccc(Cl)cc3)sc2CC(=O)O)c(C)c1
- IC50 [2]: 990 nM
- Efficacy [3]: > 70%

SMILES: O=C(O)Cc1sc(-c2ccc(Oc3ccccc3)cc2)nc1-c1ccc(Cl)cc1
- IC50 [1]: 1300 nM
- IC50 [2]: 93 nM
- Efficacy [3]: > 70%

SMILES: COc1ccc(-c2nc(-c3ccc(OC)cc3)c(CC(=O)O)s2)cc1
- IC50 [2]: 4100 nM
- Efficacy [3]: > 70%

SMILES: COc1ccccc1Nc1nc(-c2ccc(Cl)cc2)c(CC(=O)O)s1
- IC50 [1]: 730 nM
- IC50 [2]: 450 nM
- Efficacy [3]: > 70%

SMILES: O=C(O)Cc1sc(Cc2ccccc2)nc1-c1ccc(F)cc1
- IC50 [1]: 180 nM
- IC50 [2]: 140 nM
- Efficacy [3]: 30%

SMILES: CCc1ccc(-c2nc(-c3ccccc3)sc2CC(=O)O)cc1
- IC50 [1]: 350 nM
- IC50 [2]: 1300 nM
- Efficacy [3]: 50%

SMILES: O=C(O)Cc1sc(Cc2ccccc2-c2cccc(OC(F)(F)F)c2)nc1-c1ccc(F)cc1
- IC50 [1]: > 100000 nM
- IC50 [2]: 160 nM
- Efficacy [3]: > 70%

SMILES: COc1cccc(-c2ccccc2Cc2nc(-c3ccc(F)cc3)c(CC(=O)O)s2)c1
- IC50 [1]: 390 nM
- IC50 [2]: 40 nM
- Efficacy [3]: > 70%

SMILES: O=C(O)Cc1sc(-c2ccccc2)nc1-c1ccc(Cl)cc1 [FENTIAZAC]
- IC50 [1]: 960 nM
- IC50 [2]: 550 nM
- Efficacy [3]: > 70%

SMILES: O=C(O)Cc1sc(Cc2ccccc2-c2ccccc2)nc1-c1ccc(Cl)cc1
- IC50 [1]: 510 nM
- IC50 [2]: 41 nM
- Efficacy [3]: > 70%

SMILES: O=C(O)Cc1sc(Nc2ccc(Cl)cc2)nc1-c1ccc(-c2ccccc2)cc1
- IC50 [1]: 3800 nM
- IC50 [2]: 940 nM
- Efficacy [3]: 20%

SMILES: COc1ccccc1Nc1nc(-c2ccc(Oc3ccccc3)cc2)c(CC(=O)O)s1
- IC50 [1]: 480 nM
- IC50 [2]: 49 nM
- Efficacy [3]: > 70%

SMILES: COc1ccc(-c2nc(-c3ccc(Cl)cc3)sc2CC(=O)O)cc1
- IC50 [2]: 210 nM
- Efficacy [3]: > 70%

SMILES: COc1ccc(-c2nc(-c3ccc(Br)cc3)c(CC(=O)O)s2)cc1
- IC50 [2]: 390 nM
- Efficacy [3]: > 70%

SMILES: O=C(O)Cc1sc(Nc2ccccc2)nc1-c1ccc(-c2ccccc2)cc1
- IC50 [1]: 1200 nM
- IC50 [2]: 660 nM
- Efficacy [3]: > 70%

SMILES: COc1ccccc1-c1nc(-c2ccc(Br)cc2)c(CC(=O)O)s1
- IC50 [2]: 350 nM
- Efficacy [3]: > 70%

SMILES: Cc1ccc(Nc2nc(-c3ccc(Cl)cc3)c(CC(=O)O)s2)cc1
- IC50 [1]: 560 nM
- IC50 [2]: 750 nM
- Efficacy [3]: > 70%

SMILES: O=C(O)Cc1sc(Cc2ccccc2-c2ccccc2)nc1-c1ccc(F)cc1
- IC50 [1]: 370 nM
- IC50 [2]: 24 nM
- Efficacy [3]: > 70%

SMILES: O=C(O)Cc1sc(Nc2ccc3ccccc3c2)nc1-c1ccc(Br)cc1
- IC50 [1]: 370 nM
- IC50 [2]: 220 nM
- Efficacy [3]: > 70%

SMILES: COc1ccc(Cc2nc(-c3ccccc3)c(CC(=O)O)s2)cc1OC
- IC50 [1]: 3800 nM
- IC50 [2]: 330 nM
- Efficacy [3]: > 70%

SMILES: O=C(O)Cc1sc(Cc2ccc(Cl)cc2)nc1-c1ccc(Oc2ccccc2)cc1
- IC50 [1]: 66 nM
- IC50 [2]: 3.7 nM
- Efficacy [3]: > 70%

SMILES: O=C(O)Cc1sc(-c2ccccc2)nc1-c1ccc(F)cc1
- IC50 [1]: 3500 nM
- IC50 [2]: 860 nM
- Efficacy [3]: > 70%

SMILES: O=C(O)Cc1sc(-c2ccc(Oc3ccccc3)cc2)nc1-c1ccccc1
- IC50 [1]: 660 nM
- IC50 [2]: 160 nM
- Efficacy [3]: > 70%

SMILES: COc1ccc(-c2nc(-c3ccccc3)sc2CC(=O)O)cc1
- IC50 [1]: 5000 nM
- IC50 [2]: 7000 nM
- Efficacy [3]: > 70%

SMILES: COc1ccc(-c2nc(Cc3ccc(Cl)cc3)sc2CC(=O)O)cc1
- IC50 [1]: 850 nM
- IC50 [2]: 360 nM
- Efficacy [3]: > 70%

SMILES: O=C(O)Cc1sc(Cc2ccc(Cl)cc2)nc1-c1ccc(Cl)cc1
- IC50 [1]: 220 nM
- IC50 [2]: 50 nM
- Efficacy [3]: > 70%

SMILES: O=C(O)Cc1sc(Cc2ccc3ccccc3c2)nc1-c1ccc(Cl)cc1
- IC50 [1]: 570 nM
- IC50 [2]: 41 nM
- Efficacy [3]: > 70%

SMILES: N#Cc1cccc(-c2ccccc2Cc2nc(-c3ccc(F)cc3)c(CC(=O)O)s2)c1
- IC50 [1]: > 100000 nM
- IC50 [2]: 340 nM
- Efficacy [3]: > 70%

SMILES: COc1ccccc1-c1ccccc1Cc1nc(-c2ccc(F)cc2)c(CC(=O)O)s1
- IC50 [1]: > 100000 nM
- IC50 [2]: 170 nM
- Efficacy [3]: > 70%

SMILES: O=C(O)Cc1sc(Nc2ccc(C(F)(F)F)cc2)nc1-c1ccc(Cl)cc1
- IC50 [1]: 1100 nM
- IC50 [2]: 700 nM
- Efficacy [3]: > 70%

SMILES: CCc1ccc(-c2nc(-c3ccccc3OC)sc2CC(=O)O)cc1
- IC50 [2]: 1400 nM
- Efficacy [3]: > 70%

SMILES: O=C(O)Cc1sc(-c2ccc(Cl)cc2)nc1-c1ccccc1
- IC50 [1]: 1600 nM
- IC50 [2]: 990 nM
- Efficacy [3]: > 70%

SMILES: O=C(O)Cc1sc(Cc2ccc(Cl)cc2)nc1-c1ccccc1
- IC50 [1]: 580 nM
- IC50 [2]: 88 nM
- Efficacy [3]: > 70%

SMILES: Cc1ccc(Cc2nc(-c3ccccc3)c(CC(=O)O)s2)cc1
- IC50 [1]: 1800 nM
- IC50 [2]: 250 nM
- Efficacy [3]: > 70%
